Some results are limits rather than exact numbers.

Here are results for 15 compounds from ChEMBL document CHEMBL2331240, “Focused library development of 2-phenylacrylamides as broad spectrum cytotoxic agents” (2013).

A short description of test [1]: Cytotoxicity against human SJ-G2 cells assessed as growth inhibition measured after 72 hrs by MTT assay. Format: functional. The note with it: SJ-G2, 72 h. Summed up:
(§1)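 Cells in log phase were seeded in duplicate at 2500–4000 cells/well in supplemented DMEM (37 °C, 5% CO2). Drug from a 40 mM DMSO stock was added on day 0, 24 h post-plating. Read-out was MTT absorbance at 540 nm after 72 h.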
On the technique in general: Tetrazolium dyes change colour on reduction, which living cells bring about.

Test [2] is described as follows: Cytotoxicity against human MIA cells assessed as growth inhibition measured after 72 hrs by MTT assay. The format is functional. Summed up: as §1
For another test, the system named is DU-145. Description: Cytotoxicity against human DU145 cells assessed as growth inhibition measured after 72 hrs by MTT assay. Format: functional. The conditions noted are these: DU-145, 72 h. Summed up:
as §1

Test [3] in a line: Cytotoxicity against human BE(2)-C cells assessed as growth inhibition measured after 72 hrs by MTT assay. Format: functional. The method, boiled down: as §1
Test [4] is described as follows: Cytotoxicity against human H460 cells assessed as growth inhibition measured after 72 hrs by MTT assay. Format: functional. The conditions noted are these: NCI-H460, 72 h. Summed up: as §1
In another test the test system is A-431. As to the kind of experiment: Cytotoxicity against human A431 cells assessed as growth inhibition measured after 72 hrs by MTT assay. Format: functional. The note with it: A-431, 72 h. The method, boiled down:
as §1

A further test deals with MCF7. As to the kind of experiment: Cytotoxicity against human MCF7 cells assessed as growth inhibition measured after 72 hrs by MTT assay. The format is functional. The note with it: MCF7, 72 h. Summed up:
as §1

The next test deals with A2780. Description: Cytotoxicity against human A2780 cells assessed as growth inhibition measured after 72 hrs by MTT assay. The format is functional. The note with it: A2780, 72 h. The method, boiled down: as §1
The test system of a further test is HT-29. As to the kind of experiment: Cytotoxicity against human HT-29 cells assessed as growth inhibition measured after 72 hrs by MTT assay. Format: functional. The note with it: HT-29, 72 h. Summed up: as §1
The test system of another test is SW480. As to the kind of experiment: Cytotoxicity against human SW480 cells assessed as growth inhibition measured after 72 hrs by MTT assay. The format is functional. The conditions noted are these: SW480, 72 h. The method, boiled down: as §1
Test [5] is described as follows: Cytotoxicity against mouse SMA cells assessed as growth inhibition measured after 72 hrs by MTT assay.

Usually GI50 stands for the concentration at which growth is held to half of that of the control. For the compound `N#C/C(=C\c1ccc(Cl)cc1)C(=O)NCc1ccc(Cl)c(Cl)c1`, the GI50 in [1] is 30 µM; in [2], 31 µM; with DU-145, 30 µM; in test [3], 31 µM; in test [4], 33 µM; in the test on A-431 it was 30 µM. The 50% growth inhibitory concentration (GI50) was determined as 21 µM in the test on MCF7; 32 µM in the test on A2780; 33 µM in the test with HT-29; 30 µM in the test on SW480; 33 µM in [5].

For the compound `N#C/C(=C\c1ccccc1)C(=O)NCc1ccc(Cl)c(Cl)c1`, the GI50 in [1] stood at 43 µM; in test [2], 47 µM; in the test on DU-145, 71 µM; in test [3], 32 µM; in test [4] it was 61 µM; in the test on A-431, 43 µM. The GI50 amounted to 29 µM in the test with MCF7; 49 µM in the test with A2780; 70 µM with HT-29; 49 µM in the test with SW480; 43 µM in test [5].

Take `COc1ccc(CNC(=O)/C(C#N)=C/c2ccccc2)cc1`: the GI50 in test [1] was determined as 17 µM; in test [2] it was 24 µM; with DU-145, 13 µM; in [3] it was 15 µM; in [4] it was 18 µM; with A-431, 9 µM. Further, the GI50 was 18 µM in the test on MCF7; 9 µM in the test with A2780; 9 µM in the test with HT-29; 14 µM with SW480; 16 µM in [5].

As to `N#C/C(=C\c1c(F)c(F)c(F)c(F)c1F)C(=O)c1c[nH]c2ccccc12`, the GI50 in [1] was 14 µM; in [2] it was 21 µM; in the test on DU-145 it was 30 µM; in test [3] it was 10 µM; in test [4] it was 35 µM; in the test with A-431, 19 µM. Further, the GI50 in the test on MCF7 came out at 13 µM; in the test on A2780, 11 µM; in the test on HT-29, 18 µM; with SW480 it was 18 µM; in test [5], 20 µM.

On to `N#C/C(=C\c1ccco1)C(=O)NCc1ccc(Cl)c(Cl)c1`, for which the 50% growth inhibitory concentration (GI50) in test [1] is above 50 µM; in test [2], above 50 µM; with DU-145, 24 µM; in test [3], above 50 µM; in test [4], above 50 µM; in the test with A-431, above 50 µM. The GI50 with MCF7 is 20 µM; in the test on A2780 it was above 50 µM; with HT-29, 20 µM; in the test with SW480 it was above 50 µM; in [5] it was 38 µM.

Consider `COc1ccc(CNC(=O)/C(C#N)=C/c2ccc(Cl)cc2)cc1`, for which the 50% growth inhibitory concentration (GI50) in test [1] amounted to 11 µM; in test [2], 16 µM; in the test with DU-145, 7 µM; in [3] it was 12 µM; in [4], 14 µM; with A-431, 6 µM. For the same compound, the GI50 with MCF7 was determined as 11 µM; in the test on A2780, 7 µM; with HT-29, 7 µM; in the test with SW480, 10 µM; in [5], 17 µM.

As to `COc1ccc(CNC(=O)/C(C#N)=C/c2ccco2)cc1`, the GI50 was found to be 31 µM in test [1]; 34 µM in [2]; 29 µM with DU-145; 24 µM in test [3]; 32 µM in test [4]; 16 µM with A-431. For the same compound, the 50% growth inhibitory concentration (GI50) in the test on MCF7 amounted to 27 µM; in the test on A2780, 24 µM; in the test with HT-29 it was 22 µM; with SW480 it was 31 µM; in test [5] it was 33 µM.

As for `COc1ccc(CNC(=O)/C(C#N)=C/c2ccc3ccccc3c2)cc1`, the concentration for 50% growth inhibition (GI50) was 40 µM in test [1]; 49 µM in test [2]; 80 µM in the test on DU-145; 42 µM in test [3]; above 100 µM in [4]; 37 µM in the test on A-431. Moreover, the GI50 in the test on MCF7 was 33 µM; in the test on A2780, 40 µM; with HT-29, 54 µM; in the test with SW480, 41 µM; in test [5] it was 43 µM.

For `COc1ccc(CNC(=O)/C(C#N)=C/c2ccc(Cl)o2)cc1`, the GI50 stood at 13 µM in test [1]; 15 µM in test [2]; 12 µM in the test with DU-145; 11 µM in test [3]; 15 µM in test [4]; 9 µM in the test with A-431. Further, the 50% growth inhibitory concentration (GI50) with MCF7 is 9 µM; in the test with A2780 it was 9 µM; with HT-29, 9 µM; with SW480, 13 µM; in test [5], 14 µM.

`N#C/C(=C\c1cccc2ccccc12)C(=O)NCc1ccc(Cl)c(Cl)c1`: the GI50 in [1] turned out to be 13 µM; in [2], 8 µM; with DU-145, 12 µM; in test [3], 7 µM; in test [4] it was 7 µM; with A-431, 8 µM. The concentration for 50% growth inhibition (GI50) with MCF7 turned out to be 8 µM; with A2780, 7 µM; in the test on HT-29, 7 µM; in the test on SW480, 11 µM; in test [5], 7 µM.

Regarding `COc1ccc(CNC(=O)/C(C#N)=C/c2ccc[nH]2)cc1`, the 50% growth inhibitory concentration (GI50) is above 50 µM in test [1]; above 50 µM in test [2]; above 50 µM in the test on DU-145; 47 µM in test [3]; above 50 µM in [4]; above 50 µM in the test on A-431. For the same compound, the concentration for 50% growth inhibition (GI50) is 34 µM with MCF7; above 50 µM in the test with A2780; above 50 µM in the test with HT-29; above 50 µM in the test on SW480; above 50 µM in test [5].

Consider `N#C/C(=C\c1ccc([N+](=O)[O-])cc1)C(=O)c1c[nH]c2ccccc12`, for which the concentration for 50% growth inhibition (GI50) in [1] is 37 µM; in test [2], 46 µM; in the test with DU-145, 59 µM; in [3], 40 µM; in [4] it was 47 µM; in the test with A-431, 46 µM. Further, the GI50 in the test on MCF7 worked out at 35 µM; in the test with A2780 it was 48 µM; in the test on HT-29, 41 µM; in the test on SW480, 42 µM; in [5], 60 µM.

`COc1ccc(CNC(=O)/C(C#N)=C/c2cccc3ccccc23)cc1`: the concentration for 50% growth inhibition (GI50) in test [1] was found to be 15 µM; in test [2], 15 µM; in the test on DU-145 it was 16 µM; in test [3] it was 14 µM; in test [4], 15 µM; in the test with A-431, 15 µM. Also, the GI50 with MCF7 turned out to be 16 µM; in the test on A2780, 16 µM; in the test on HT-29 it was 13 µM; in the test on SW480 it was 14 µM; in [5], 15 µM.

As for `N#C/C(=C\c1ccc2ccccc2c1)C(=O)NCc1ccc(Cl)c(Cl)c1`, the concentration for 50% growth inhibition (GI50) in test [1] is 49 µM; in test [2] it was 44 µM; in the test with DU-145, 77 µM; in [3], 40 µM; in test [4], above 100 µM; in the test with A-431, 50 µM. For the same compound, the GI50 in the test on MCF7 was 29 µM; in the test with A2780, 44 µM; in the test on HT-29, 44 µM; in the test on SW480 it was 50 µM; in test [5] it was 64 µM.

For `COc1ccc(CNC(=O)/C(C#N)=C/c2cc(Br)co2)cc1`, the 50% growth inhibitory concentration (GI50) is 23 µM in [1]; 65 µM in test [2]; 61 µM in the test on DU-145; 36 µM in [3]; above 100 µM in test [4]; 14 µM in the test with A-431. In addition, the 50% growth inhibitory concentration (GI50) is 20 µM in the test on MCF7; 28 µM in the test on A2780; 36 µM with HT-29; above 100 µM in the test with SW480; above 100 µM in [5].
